Here are results for 2 compounds from ChEMBL document CHEMBL4152256, “Structure-activity relationship of new antimalarial 1-aryl-3-susbtituted propanol derivatives: Synthesis, preliminary toxicity profiling, parasite life cycle stage studies, target exploration, and targeted delivery” (Eur J Med Chem, 2018).

The nature of data set [1]: Genotoxicity in Salmonella typhimurium TA1535 harboring pSK1002 assessed as survival at 0.0005 mg/ml in presence of Sprague-Dawley rat liver S9 fraction after by SOS/umu assay relative to control. It is filed as toxicity, organism-based. Conditions: salmonella enterica subsp. enterica serovar typhimurium, read-out: Survival.
Data set [2] is described as follows: Genotoxicity in Salmonella typhimurium TA1535 harboring pSK1002 assessed as umu gene induction at 0.0005 mg/ml in presence of Sprague-Dawley rat liver S9 fraction after by SOS/umu assay relative to control. It is filed as toxicity, organism-based. Conditions: salmonella enterica subsp. enterica serovar typhimurium, read-out: FC.
Data set [3] can be described thus: Genotoxicity in Salmonella typhimurium TA1535 harboring pSK1002 assessed as survival at 0.0005 mg/ml in absence of Sprague-Dawley rat liver S9 fraction after by SOS/umu assay relative to control. The class given is toxicity, organism-based. The note with it: salmonella enterica subsp. enterica serovar typhimurium, read-out: Survival.
Data set [4] is described as follows: Drug internalization in liposomes assessed as zeta potential at 500 uM in presence of pH 4 citrate buffer solution (reference value: -2.73 mV). The class given is physicochemical. Conditions: artificial membrane, pH 4, 500 µM. In outline:
(§1)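 Zeta potential of liposomes loaded with compound (500 µM drug per 10 mM lipid), measured in the pH 4.0 citrate hydration buffer and again after buffer exchange to PBS pH 7.4; drug-free liposomes of the same lipid composition served as reference.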

A short description of data set [5]: Drug internalization in liposomes assessed as zeta potential at 500 uM in presence of pH 7.4 PBS buffer solution (reference value: -16.48 mV). It is filed as physicochemical. Conditions: artificial membrane, pH 7.4, 500 µM. In outline: as §1
Data set [6] has as its system Plasmodium falciparum. Description: Antiplasmodial activity against Plasmodium falciparum 3D7 late stage forms infected in immunoliposome encapsulated compound pre-loaded human RBC by [3H]-hypoxanthine incorporation assay. It is filed as functional, organism-based. The note with it: 3D7, Erythrocyte.
The subject of data set [7] is Plasmodium falciparum. Description: Ratio of IC50 for antiplasmodial activity against Plasmodium falciparum 3D7 ring stage forms infected in immunoliposome encapsulated compound pre-loaded human RBC by [3H]-hypoxanthine incorporation assay to IC50 for antiplasmodial activity against Plasmodium falciparum 3D7 ring stage forms infected in human non-washed human RBC containing full drug dosages by [3H]-hypoxanthine incorporation assay. The class given is functional.

The test system of data set [8] is Plasmodium falciparum. Description: Antiplasmodial activity against chloroquine-sensitive Plasmodium falciparum 3D7 late forms infected in human RBC using compound encapsulated in to immunoliposome targeted to GPA incubated for 15 mins followed by compound removal and further incubation for 48 hrs by [3H]-hypoxanthine incorporation assay. It is filed as functional, organism-based. Conditions: 3D7, Erythrocyte.

The test system of data set [9] is Plasmodium falciparum. The data set can be described thus: Antiplasmodial activity against chloroquine-sensitive Plasmodium falciparum 3D7 ring forms infected in human RBC using compound encapsulated in to immunoliposome targeted to GPA incubated for 15 mins followed by compound removal and further incubation for 48 hrs by [3H]-hypoxanthine incorporation assay. The note with it: 3D7, Erythrocyte. The class given is functional, organism-based.

Data set [10] deals with Plasmodium falciparum. Description: Antiplasmodial activity against Plasmodium falciparum 3D7 ring stage forms infected in human non-washed human RBC containing full drug dosages by [3H]-hypoxanthine incorporation assay. It is filed as functional, organism-based. The note with it: 3D7, Erythrocyte.
The test system of data set [11] is Plasmodium falciparum. The data set can be described thus: Ratio of IC50 for antiplasmodial activity against chloroquine-sensitive Plasmodium falciparum 3D7 late forms infected in human RBC incubated for 15 mins followed by compound removal and further incubation for 48 hrs by [3H]-hypoxanthine incorporation assay to IC50 for antiplasmodial activity against chloroquine-sensitive Plasmodium falciparum 3D7 late forms infected in human RBC using compound …. It is filed as functional.

In the case of `OC(CCN1CCN(C(c2ccccc2)c2ccccc2)CC1)c1ccc(F)c(F)c1` (stereo unspecified), the viability at 0.0005 mg/ml in data set [1] worked out at 94.7%; in [3], 110%. Further, the fold induction at 0.0005 mg/ml in data set [2] came to 1.

One may read the IC50 as the concentration that inhibits the measured activity by half. On to `N#Cc1ccc(N2CCC(NCCC(O)c3ccc(F)c4ccccc34)CC2)c(C(F)(F)F)c1` (stereo in doubt; 72), for which the Activity is recorded as 8.54 mV in data set [4] and -18.2 mV in data set [5]. The IC50 was 443 nM in the data set with Plasmodium falciparum [6], 175 nM with Plasmodium falciparum [8], 146 nM in the data set on Plasmodium falciparum [9] and 181 nM in the data set on Plasmodium falciparum [10]. Moreover, the “Ratio IC50” value with Plasmodium falciparum [7] is given as 2.8; in the data set with Plasmodium falciparum [11] it was 5.2.
